According to paper PMC11661117 (bioRxiv, 2025):

Columns and labels:
[1] = tested on: tdTomato fibroblasts; test: 3D bioprinted HSE, submerged model, tdTomato signal; type: cell-based, human; conditions: for CC50: read-out: submerged CC50, tdTomato fibroblasts, triplicate
How it was run: (§1)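 Skin equivalent: printed fibrin/gelatin/collagen dermis with tdTomato-labelled fibroblasts and 20,000 keratinocytes on a transwell. One day after keratinocyte seeding, GFP HSV-1 K26 (MOI 0.1) was added apically and test compound to the basal medium, and tissues fixed at 48 hpi. GFP and tdTomato total fluorescence were read from 4X z-stack maximum projections within a ~4 mm circular mask. Values were normalised to DMSO-infected and uninfected wells. Triplicate dose-response, curve-classed.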

[2] = tested on: HSV-1 strain K26 (GFP-expressing); test: 3D bioprinted HSE, submerged model, apical HSV-1 infection, GFP signal; type: cell-based; conditions: for Emax: Human alphaherpesvirus 1, 48 h, read-out: submerged Max Inhibition (%); for submerged Curve Class: CRC class for HSV-1 inhibition
How it was run: as §1

[3] = tested on: HSV-1 strain K26 (GFP-expressing); test: 3D bioprinted HSE, ALI model, basolateral HSV-1 infection, GFP signal; type: cell-based; conditions: for Emax: Human alphaherpesvirus 1, 48 h, read-out: ALI Max Inhibition (%); for ALI Curve Class: CRC class for HSV-1 inhibition
How it was run: (§2)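 Bioprinted dermal base (fibrinogen, gelatin, collagen I) on a transwell membrane, with 20,000 keratinocytes seeded on top and tdTomato-labelled fibroblasts. Four days after air-lift, GFP HSV-1 K26 (MOI 0.1, in cornification medium) and test compound were added basally, and tissues fixed at 48 hpi. Imaging: 4X z-stack maximum projection, edge mask and ≥14.8 µm object filter. GFP and tdTomato were normalised to infected DMSO and uninfected controls (tdTomato floor 0). Triplicate dose-response, curve-classed.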

[4] = 3D bioprinted HSE, submerged model, tdTomato signal; type: cell-based, human; conditions: human
How it was run: as §1

[5] = tested on: HSV-1 strain K26 (GFP-expressing); type: cell-based; conditions: 2D monoculture; for selectivity ratio: read-out: selectivity index in fibroblasts
[6] = 3D bioprinted HSE, ALI model, tdTomato signal; type: cell-based, human; conditions: human
How it was run: as §2

[7] = tested on: HSV-1 strain K26 (GFP-expressing); type: cell-based; conditions: 2D monoculture
[8] = tested on: primary keratinocytes; test: 2D cytotoxicity in uninfected primary keratinocytes; type: cell-based, human; conditions: absence of viral infection
[9] = tested on: tdTomato fibroblasts; test: 3D bioprinted HSE, ALI model, tdTomato signal; type: cell-based, human; conditions: read-out: ALI CC50; tdTomato fibroblasts, triplicate
How it was run: as §2

[10] = Human alphaherpesvirus 1, read-out: submerged IC50 (μM)
[11] = Human alphaherpesvirus 1, read-out: ALI IC50 (μM)
[12] = read-out: submerged IC50, triplicate, 48HPI

IC50 [2, 10] [µM]	IC50 [3, 11] [µM]	Molecule	CC50 at 48 h [4] [nM]	Emax [2] [%]	CC50 at 48 h [6] [nM]	Emax [3] [%]	also measured
		Nc1nc2c(ncn2COCCO)c(=O)[nH]1 [Acyclovir]					cytotoxic effects on the fibroblasts ([1]; submerged and ALI models, tdTomato signal): minimal cytotoxic effects; IC50 ([2]; submerged tissues, assay validation, fig. S5): 0.36 µM; IC50 ([3]; Human alphaherpesvirus 1): < 0.04 µM
0.27	0.16	Cc1cccc(C)c1N(CC(=O)Nc1ccc(-c2ncon2)cc1)C(=O)C1CCS(=O)(=O)CC1 [Amenamevir]	> 10000	85.3	> 10000	112	selectivity index in fibroblasts [5]: > 400; selectivity index in keratinocytes [7]: > 250
1.48	< 0.04	COc1ccc(-c2nc(N3CCOCC3)c3sc(CN(C)c4ncc(C(=O)NO)cn4)cc3n2)cn1 [Fimepinostat]	> 10000	87.4	> 10000	88.6	inhibition of viral GFP expression in keratinocytes [7]: at least 50%
		CC(C)c1cnn2c(NCc3ccccc3-n3cccn3)nc(OC3CCCNC3)nc12 (centres unmarked) [LDC4297]					CC50 [1]: > 10000 nM; submerged Curve Class ([2]; triplicate): −2.1; IC50 [2, 12]: 0.68 µM; submerged Max Inhibition (%) ([2]; triplicate, 48HPI): 94.82%; CC50 [9]: > 10000 nM; ALI Curve Class ([3]; triplicate): −1.1; IC50 ([3]; read-out: ALI IC50, triplicate, 48HPI): 0.11 µM; ALI Max Inhibition (%) ([3]; triplicate, 48HPI): 99.87%
0.39	0.11	O=C(Nc1ccc([N+](=O)[O-])cc1Cl)c1cc(Cl)ccc1O [Niclosamide]	> 10000	97.1	> 10000	98.7	
0.5	0.21	Cc1nc(N(C)C(=O)Cc2ccc(-c3ccccn3)cc2)sc1S(N)(=O)=O [Pritelivir]	> 10000	94.6	> 10000	102	selectivity index in fibroblasts [5]: > 400; selectivity index in keratinocytes [7]: > 250
	0.16	C=CC(=O)N1CC/C(=C\c2ccc(F)c([N+](=O)[O-])c2)C(=O)/C(=C/c2ccc(F)c([N+](=O)[O-])c2)C1 [VLX1570]					CC50 [1]: 8410 nM; submerged Curve Class ([2]; triplicate): −2.5; IC50 [2, 12]: 6.67 µM; submerged Max Inhibition (%) ([2]; triplicate, 48HPI): 55.49%; CC50 [9]: > 10000 nM; ALI Curve Class ([3]; triplicate): −1.1; ALI Max Inhibition (%) ([3]; triplicate, 48HPI): 101.22%
0.48	0.17	O=C(/C=C\n1cnc(-c2cc(C(F)(F)F)cc(C(F)(F)F)c2)n1)NNc1ccccn1 [Verdinexor]	> 10000	68.6	> 10000	108	inhibition of viral GFP expression in keratinocytes [7]: at least 50%
		Fluoroemetine					CC50 [1]: > 10000 nM; CC50 [9]: > 10000 nM

Molecule	IC50 [2, 10] [µM]	IC50 [3, 11] [µM]	CC50 at 48 h [4] [nM]	Emax [2] [%]	CC50 at 48 h [6] [nM]	Emax [3] [%]	also measured
Nc1ccn([C@@H]2O[C@H](CO)[C@@H](O)C2(F)F)c(=O)n1 [Gemcitabine]	0.19	0.16	> 10000	99.8	> 10000	102	selectivity ratio [5]: > 750; toxicity in keratinocytes [8]: showed toxicity in keratinocytes
CC(=O)O[C@H]1C[C@H](O[C@H]2[C@@H](O)C[C@H](O[C@H]3[C@@H](O)C[C@H](O[C@H]4CC[C@@]5(C)[C@H](CC[C@@H]6[C@@H]5C[C@@H](O)[C@]5(C)[C@@H](C7=CC(=O)OC7)CC[C@]65O)C4)O[C@@H]3C)O[C@@H]2C)O[C@H](C)[C@H]1O[C@@H]1O[C@H](CO)[C@@H](O)[C@H](O)[C@H]1O [Lanatoside C]	0.09	0.08	2490	107	> 10000	99.5	selectivity ratio [5]: > 750; toxicity in keratinocytes [8]: showed toxicity in keratinocytes
CC1(C)CC(=O)c2c(C(F)(F)F)nn(-c3ccc(C(N)=O)c(N[C@H]4CC[C@H](O)CC4)c3)c2C1 [SNX-2112]	0.05	< 0.04	1140	102	> 10000	107	toxicity in keratinocytes [8]: showed toxicity in keratinocytes
